Assay results from ChEMBL document CHEMBL5724801, “EUbOPEN Chemogenomics Library - Multiplex” (2024).
Values joined by “and” are separate entries in the source; they are usually repeats but may differ in a detail not shown here. Equal entries are not always repeated.

Test system: Fibroblast
Test: Multiplex assay against human fibroblast
Format: toxicity, cell-based
How it was run: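 Live cells were stained at seeding with Hoechst33342, BioTracker Green Microtubule Cytoskeleton Dye, MitoTracker Red and Annexin V Alexa Fluor 680, then imaged on a CQ1 microscope at 37°C and 5% CO2 after compound addition. CellPathfinder machine-learning gating split cells into Hoechst high-intensity objects or normal cells. Normal cells were split into healthy, pyknosed or fragmented nuclei, and pyknosed cells into mitotic or apoptotic. Tubulin, mitochondrial-mass and membrane-permeability phenotypes are per cents of healthy-nucleus cells.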

[1] = 12 h, 1 µM, compound concentration 1 uM
[2] = 12 h, 10 µM, compound concentration 10 uM
[3] = 24 h, 1 µM, compound concentration 1 uM
[4] = 24 h, 10 µM, compound concentration 10 uM
[5] = 48 h, 1 µM, compound concentration 1 uM
[6] = 48 h, 10 µM, compound concentration 10 uM

Cc1cc(O)c(-c2ccc([C@@H](C)CN(C)C)cc2)c2c1[nH]c(=O)c1sccc12
Population Healthy Nuclei (%) [1]: 67% and 56% and 55.08% and 75.51% | Population Hoechst High Intensity Objects (%) [1]: 7% and 2% and 0% | Population Membrane Permeable-Phenotype (%) [1]: 1% and 4% and 5.83% and 9.91% | Population Mitochondria Different-Phenotype (%) [1]: 17% and 12% and 18.45% and 20.72% | Population Mitotic Cells (%) [1]: 72.41% [middle of 4 runs] | Population Normal (%) [1]: 92% and 97% and 100% | Population Pyknosed Nuclei (%) [1]: 20% and 21% and 33.16% and 19.73% | Population Tubulin-Different-Phenotype (%) [1]: 44% and 52% and 26.21% and 40.54% | Total Cell Count [1]: 145 and 115 and 187 and 147 | Population Apoptotic (%) [2]: 69% [middle of 4 runs] | Population Healthy Nuclei (%) [2]: 63% and 55% and 58.38% and 64.17% | Population Hoechst High Intensity Objects (%) [2]: 6% and 5% and 0% | Population Membrane Permeable-Phenotype (%) [2]: 8.7% [middle of 4 runs] | Population Mitochondria Different-Phenotype (%) [2]: 40% [middle of 4 runs] | Population Mitotic Cells (%) [2]: 30% and 75.86% and 55.84% | Population Normal (%) [2]: 93% and 94% and 100% | Population Pyknosed Nuclei (%) [2]: 29.44% [middle of 4 runs] | Population Tubulin-Different-Phenotype (%) [2]: 90% and 80% and 81.74% and 85.06% | Total Cell Count [2]: 146 and 137 and 197 and 240 | Population Healthy Nuclei (%) [3]: 66% and 54% and 64.88% and 75% | Population Hoechst High Intensity Objects (%) [3]: 7% and 9% and 0% | Population Membrane Permeable-Phenotype (%) [3]: 0% and 1% and 5.5% and 9.26% | Population Mitochondria Different-Phenotype (%) [3]: 21.1% [middle of 4 runs] | Population Mitotic Cells (%) [3]: 54% and 47% and 85.37% and 84.62% | Population Normal (%) [3]: 92% and 90% and 100% | Population Pyknosed Nuclei (%) [3]: 21% and 16% and 24.4% and 18.06% | Population Tubulin-Different-Phenotype (%) [3]: 73% and 56% and 47.71% and 50.93% | Total Cell Count [3]: 119 and 111 and 168 and 144 | Population Apoptotic (%) [4]: 57% [middle of 4 runs] | Population Healthy Nuclei (%) [4]: 65% and 51% and 52.84% and 54.55% | Population Hoechst High Intensity Objects (%) [4]: 3% and 8% and 0% | Population Membrane Permeable-Phenotype (%) [4]: 0% and 3% and 6.45% and 8.77% | Population Mitochondria Different-Phenotype (%) [4]: 42% and 34% and 53.76% and 42.11% | Population Mitotic Cells (%) [4]: 43.68% [middle of 4 runs] | Population Normal (%) [4]: 96% and 91% and 100% | Population Pyknosed Nuclei (%) [4]: 34.66% [middle of 4 runs] | Population Tubulin-Different-Phenotype (%) [4]: 87% and 81% and 80.65% and 92.11% | Total Cell Count [4]: 122 and 124 and 176 and 209 | Population Apoptotic (%) [5]: 57% [middle of 4 runs] | Population Healthy Nuclei (%) [5]: 55% and 48% and 49.14% and 75.38% | Population Hoechst High Intensity Objects (%) [5]: 7% and 9% and 0% | Population Mitochondria Different-Phenotype (%) [5]: 20% [middle of 4 runs] | Population Mitotic Cells (%) [5]: 52% [middle of 4 runs] | Population Normal (%) [5]: 92% and 90% and 100% | Population Pyknosed Nuclei (%) [5]: 24% and 20% and 28.57% and 19.23% | Population Tubulin-Different-Phenotype (%) [5]: 70% and 62% and 43.02% and 59.18% | Total Cell Count [5]: 118 and 103 and 175 and 130 | Population Apoptotic (%) [6]: 70% and 71% and 49.33% and 79.12% | Population Healthy Nuclei (%) [6]: 53% and 43% and 45.16% and 48.13% | Population Hoechst High Intensity Objects (%) [6]: 10% and 7% and 0% | Population Membrane Permeable-Phenotype (%) [6]: 0% and 8.33% and 20% | Population Mitochondria Different-Phenotype (%) [6]: 53% and 30% and 44.05% | Population Mitotic Cells (%) [6]: 29% [middle of 4 runs] | Population Normal (%) [6]: 89% and 92% and 100% | Population Tubulin-Different-Phenotype (%) [6]: 89% and 85% and 58.33% and 77.78% | Total Cell Count [6]: 117 and 136 and 186 and 187

CC/C(=C(\c1ccc(O)cc1)c1ccc(OCCN(C)C)cc1)c1ccccc1 [AFIMOXIFENE]
Population Apoptotic (%) [1]: 6.78% and 3.57% | Population Fragmented Nuclei (%) [1]: 14.83% and 6.12% | Population Healthy Nuclei (%) [1]: 56.94% and 79.59% | Population Hoechst High Intensity Objects (%) [1]: 0% | Population Membrane Permeable-Phenotype (%) [1]: 2.52% and 2.56% | Population Mitochondria Different-Phenotype (%) [1]: 7.56% and 8.97% | Population Mitotic Cells (%) [1]: 93.22% and 96.43% | Population Normal (%) [1]: 100% | Population Pyknosed Nuclei (%) [1]: 28.23% and 14.29% | Population Tubulin-Different-Phenotype (%) [1]: 14.29% and 22.44% | Total Cell Count [1]: 209 and 196 | Population Fragmented Nuclei (%) [2]: 14.55% and 7.74% | Population Healthy Nuclei (%) [2]: 54.55% and 72.76% | Population Hoechst High Intensity Objects (%) [2]: 0% | Population Membrane Permeable-Phenotype (%) [2]: 3.33% and 2.55% | Population Mitochondria Different-Phenotype (%) [2]: 25.56% and 23.83% | Population Mitotic Cells (%) [2]: 94.12% and 80.95% | Population Normal (%) [2]: 100% | Population Pyknosed Nuclei (%) [2]: 30.91% and 19.5% | Population Tubulin-Different-Phenotype (%) [2]: 54.44% and 66.38% | Total Cell Count [2]: 165 and 323 | Population Apoptotic (%) [3]: 8.77% and 18.75% | Population Fragmented Nuclei (%) [3]: 10.78% and 8.21% | Population Healthy Nuclei (%) [3]: 64.66% and 83.59% | Population Hoechst High Intensity Objects (%) [3]: 0% | Population Membrane Permeable-Phenotype (%) [3]: 4% and 2.45% | Population Mitochondria Different-Phenotype (%) [3]: 6.67% and 9.82% | Population Mitotic Cells (%) [3]: 91.23% and 81.25% | Population Normal (%) [3]: 100% | Population Pyknosed Nuclei (%) [3]: 24.57% and 8.21% | Population Tubulin-Different-Phenotype (%) [3]: 18% and 23.31% | Total Cell Count [3]: 232 and 195 | Population Apoptotic (%) [4]: 17.65% and 48.31% | Population Fragmented Nuclei (%) [4]: 12.57% | Population Healthy Nuclei (%) [4]: 50.27% and 67.6% | Population Hoechst High Intensity Objects (%) [4]: 0% | Population Membrane Permeable-Phenotype (%) [4]: 3.26% and 2.76% | Population Mitochondria Different-Phenotype (%) [4]: 29.35% and 27.19% | Population Mitotic Cells (%) [4]: 82.35% and 51.69% | Population Normal (%) [4]: 100% | Population Pyknosed Nuclei (%) [4]: 37.16% and 27.73% | Population Tubulin-Different-Phenotype (%) [4]: 70.65% and 79.72% | Total Cell Count [4]: 183 and 321 | Population Fragmented Nuclei (%) [5]: 9.52% and 11.27% | Population Healthy Nuclei (%) [5]: 83.67% and 81.69% | Population Hoechst High Intensity Objects (%) [5]: 0% | Population Membrane Permeable-Phenotype (%) [5]: 1.22% and 2.3% | Population Mitochondria Different-Phenotype (%) [5]: 9.35% and 5.17% | Population Mitotic Cells (%) [5]: 95% and 73.33% | Population Normal (%) [5]: 100% | Population Pyknosed Nuclei (%) [5]: 6.8% and 7.04% | Population Tubulin-Different-Phenotype (%) [5]: 8.94% and 25.86% | Total Cell Count [5]: 294 and 213 | Population Apoptotic (%) [6]: 28.57% and 43.14% | Population Healthy Nuclei (%) [6]: 71.37% and 80.49% | Population Hoechst High Intensity Objects (%) [6]: 0% | Population Membrane Permeable-Phenotype (%) [6]: 4.71% | Population Mitochondria Different-Phenotype (%) [6]: 13.37% and 7.41% | Population Mitotic Cells (%) [6]: 71.43% and 56.86% | Population Normal (%) [6]: 100% | Population Pyknosed Nuclei (%) [6]: 8.71% and 13.82% | Population Tubulin-Different-Phenotype (%) [6]: 49.42% and 76.77% | Total Cell Count [6]: 241 and 369
